BAP1 block: blocks human BAP1 ubiquitin-AMC hydrolysis; calls only at 20 µM; 0.48% of 72,000 active; recombinant BAP1, Ub-AMC hydrolysis fluorescence kinetic; hits give low values; AID 436; Q92560;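 active = activity remaining at or below 50% of control, provided the compound also passes the data quality filters; inactive = the rest, including low values that fail the filters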;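 note: 100% = DMSO wells rate and 0% = substrate alone blank rate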
ERa coact inh: ER-alpha (human) coactivator binding inhibition. P03372. TR-FRET ER-alpha LBD / SRC-1 peptide, estradiol-bound. inhibition, % at 25.6 µM. 1.7% of 86,000 active; in the data active = inhibition above about 50%;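 note: 0% = receptor plus peptide control and 100% = peptide only without receptor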
Target sequence (P03372 whole entry, looked up, the tested form may be a part): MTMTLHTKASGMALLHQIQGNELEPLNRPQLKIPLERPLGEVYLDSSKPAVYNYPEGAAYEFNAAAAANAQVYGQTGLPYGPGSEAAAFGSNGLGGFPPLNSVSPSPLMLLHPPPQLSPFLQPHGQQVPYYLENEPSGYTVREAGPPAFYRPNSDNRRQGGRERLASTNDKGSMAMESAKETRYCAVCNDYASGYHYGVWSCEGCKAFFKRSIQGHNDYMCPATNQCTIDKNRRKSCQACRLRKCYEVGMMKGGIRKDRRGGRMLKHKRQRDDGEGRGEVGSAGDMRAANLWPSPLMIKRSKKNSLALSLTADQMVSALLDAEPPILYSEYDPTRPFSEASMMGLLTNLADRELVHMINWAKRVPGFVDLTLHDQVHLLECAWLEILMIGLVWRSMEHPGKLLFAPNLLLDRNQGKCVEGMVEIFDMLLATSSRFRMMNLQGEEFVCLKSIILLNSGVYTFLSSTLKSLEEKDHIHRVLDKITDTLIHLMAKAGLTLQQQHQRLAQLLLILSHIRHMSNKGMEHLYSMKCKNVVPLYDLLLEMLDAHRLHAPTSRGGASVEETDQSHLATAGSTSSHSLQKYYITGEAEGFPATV
RORa activator: RORA (human) activation | P35398 | CHO-K1 Gal4-RORA LBD luciferase reporter, luminescence; percent increase over mock-subtracted basal signal | activation, % at 10 µM | 1.5% of 65,000 active | AID 560;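 active = activation above the mean of all tested compounds plus 3 SD, cut at about 49% in these data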;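 note: 0% = DMSO-treated RORA cells and 100% = added signal equal to DMSO minus mock-transfected cells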
SF1 activator: SF-1 (human) activation. AID 522. activation, % at 10 µM. CHO-K1 Gal4-SF-1 LBD luciferase reporter; % increase over DMSO SF-1-specific signal. 1.9% of 65,000 active;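 active = activation above the mean activation of all tested compounds plus 3 SD, cut at about 50% in these data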
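Material: Transient Gal4-SF-1 LBD reporter, CHO-K1 | Input: 4,000 cells/well | Dosing: One dose, 10 µM compound, 1% DMSO | Incubation: 20 h compound treatment, 37 °C | Detection: SteadyLite luciferase luminescence | Evaluation: Percent activation relative to DMSO median and mock-transfected background | Benchmarks: DMSO-treated SF-1-transfected cells as negative, DMSO-treated mock-transfected cells lacking SF-1 as background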
ERb coact inh: ER-beta (human) coactivator binding inhibition; Q92731; TR-FRET ER-beta LBD / SRC1-Cy5 peptide binding; receptor agonist-loaded with 1 µM estradiol; inhibition, % at 25.6 µM; 1.3% of 86,000 active;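 active = compounds whose percent inhibition of the receptor-coactivator binding signal exceeds about 50% in the single-dose screen, limit read from the data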;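 note: 0% = receptor plus peptide wells without compound and 100% = peptide-only wells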
ERa coact pot: enhances coactivator binding to human estrogen receptor alpha. AID 639. 1.3% of 86,000 active. coactivator binding (% of control), % at 25.6 µM. TR-FRET ERalpha-LBD/SRC-Cy5 coactivator binding, 2 h; 100 = basal binding, no effect; in the data active = activity above about 200%;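 note: binding measured in presence of low estradiol as agonist stimulus; 0% = peptide alone without receptor and 100% = receptor with peptide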
An asterisk follows results filed as active; i = inactive; x = no result shown; + = active, no number; [ ] = another dose, or the depositor's remark. In the library only some 5.1% were active in any assay of this set; here they are far more common.

SMILES	BAP1 block	ERa coact inh	RORa activator	SF1 activator	ERb coact inh	ERa coact pot
CC(C)NC(=O)COc1ncnc2sccc12	x	4.5	x	x	5.4	92.8
CN(C)/C=N/c1ncnc2c1cnn2-c1ccc(C(F)(F)F)cn1	i	2.6	-1.6	81.8*	-7.0	106.7
COc1ccc2nc(Nc3nc(C)c(C(C)=O)s3)sc2c1	i	27.0	14.7	80.2*	7.7	77.7
O=C(c1ccco1)N1C(=O)c2cccc3cccc1c23	i	-8.0	-9.8	5.9	12.5	92.0
O=C(CCn1nnc2ccccc21)Nc1nnc(-c2ccccc2F)s1	i	9.9	-12.9	18.6	-0.8	248.2*
Cc1occc1C(=O)Nc1ccc2c(c1)CCC2	x	1.4	54.8*	74.7*	-4.1	98.7
Cc1cccc2nc(CSCc3ccco3)cn12	i	13.6	45.8	55.3*	31.4	87.5
COc1ccc(NC(=O)c2ccco2)cc1NC(=O)c1ccco1	i	11.5	-13.2	-8.1	2.0	113.1
CC1=CC(C)=Nc2ccc(C)cc2N1	i	-0.2	58.5*	76.4*	-6.6	89.7
O=C(CCS(=O)(=O)Cc1ccccc1)Nc1nc2c(s1)CCCC2	i	-5.6	-10.9	-3.4	-10.8	117.3
COc1cc2ccccc2cc1C(=O)Nc1cccnc1	i	-25.3	76.7*	49.5*	-9.7	89.8
CCn1cc(C(=O)NC2CCc3ccccc32)c(=O)c2ccc(C)nc21 (configuration not stated)	i	-9.7	-8.3	15.8	15.1	425.0*[fluorescence artefact?]
O=C1c2cccc3cccc(c23)N1Cc1c(O)ccc2ccccc12	i	x	x	x	x	x
O=C(Nc1ccc(N2CCCC2)cc1)c1ccc(Br)o1	i	59.2*[fluorescence artefact?]	21.5	23.2	68.4*[fluorescence artefact?]	58.4
O=C(Nc1nccs1)c1ccc(Cl)s1	i	6.1	47.3	58.0*	-7.2	94.9
COc1ccc(-c2csc(NCc3ccco3)n2)cc1	x	-36.6	36.8	27.2	-32.8	97.1
CCCC(c1nnnn1CC(=O)OCC)N(Cc1cc2ccc(C)cc2[nH]c1=O)C1CCCC1 (configuration not stated)	i	3.5	13.4	-7.6	-2.0	120.1
Cc1cc(C(=O)COc2ccc3ccc(=O)oc3c2)c(C)n1Cc1cccs1	x	58.2*[fluorescence artefact?]	-2.8	1.8	36.5	347.1*[fluorescence artefact?]
CN(CC(=O)NC(=O)NCc1ccco1)Cc1nc2ccccc2c(=O)[nH]1	i	60.8*	-21.4	-5.5	43.1	71.2
CC1(C)CC(=O)C2=C(C1)Nc1ccccc1N(C(=O)Cc1ccc(Cl)cc1)C2c1cccs1 (configuration not stated)	i	x	x	x	x	x
COc1cc(-c2cc(C(F)(F)F)n3ncc(C(=O)N4CCN(Cc5ccccc5)CC4)c3n2)cc(OC)c1OC	i	x	x	x	x	x
O=C(Nc1ccc(N2CCOCC2)c(Cl)c1)c1ccc(Br)o1	i	-1.1	55.3*	66.6*	-3.1	97.0
O=C(CCC(=O)c1ccc[nH]1)c1ccc(Cl)cc1	i	40.1	25.6	51.9*	31.6	79.4
Cc1cccc2nc(=S)n(C(=O)c3ccco3)n12	i	1.9	56.0*	41.8	1.1	110.6
O=C(NCc1cccs1)c1ccc(N2CCCCC2)nc1	i	-0.6	9.6	40.5	2.3	114.3
SMILES	BAP1 block	ERa coact inh	RORa activator	SF1 activator	ERb coact inh	ERa coact pot
CCC(=O)NCc1cc(-c2nn(C)c(=O)c3ccccc23)ccc1C	x	-3.2	x	x	-7.4	115.0
COc1ccc2nc(NC(=O)c3ccc(C)c(C)c3)sc2c1	i	x	x	x	x	x
Cc1cc(C(=O)O)c2ccccc2n1	x	0.8	x	x	-0.4	106.5
O=C(c1cccc2ccccc12)N1CCN(c2ccc([N+](=O)[O-])cc2)CC1	i	x	x	x	x	x
Cc1ccc(-c2nn(CC(=O)NCc3cc(-c4nn(C)c(=O)c5ccccc45)ccc3C)c(=O)c3ccccc23)cc1	x	87.9*[fluorescence artefact?]	x	x	64.5*[fluorescence artefact?]	66.5
CC1(C)CC(=O)c2sc(N3CCCCC3)nc2C1	i	-4.6	36.2	12.7	-6.2	116.8
COc1cc(Br)c(C=Nc2c(C)n(C)n(-c3ccccc3)c2=O)cc1OC	i	x	x	x	x	x
Cc1cc(NC(=O)COc2cccc3cccnc23)no1	i	64.3*[fluorescence artefact?]	14.2	35.4	50.3*[fluorescence artefact?]	51.5
CCOC(=O)c1cnc(SCc2ccccc2)nc1N	i	-17.2	50.7*	66.9*	-22.6	111.1
O=C(Nc1nc2c(s1)CCCC2)C1CCCN1C(=O)c1cccs1 (configuration not stated)	i	1.4	-1.6	9.6	-0.4	126.1
Cc1c(C(c2cccc(I)c2)c2c(C)n(C)n(-c3ccccc3)c2=O)c(=O)n(-c2ccccc2)n1C	i	x	x	x	x	x
Cc1cc(C)nc(Nc2ccc(N3CCOCC3)cc2)n1	i	x	6.5	17.8	x	x
O=C(Nc1ccccc1)c1cccc(-c2nnc(-c3ccccc3)o2)c1	i	6.6	-17.7	-62.7	19.7	309.2*[fluorescence artefact?]
COc1ccccc1NC(=O)c1ccccc1NC(=O)c1cc(Cl)ccc1NC(=O)c1ccco1	x	74.5*	x	x	40.7	64.0
Nc1ccccc1SCc1cn2cccnc2n1	i	-3.4	18.3	10.3	-5.9	100.5
COCCN(CCOC)c1ncnc2c1cnn2-c1ccc(Cl)cc1	i	-4.6	55.0*	32.7	-5.7	142.7
CCC(=O)/C=C1/Sc2ccccc2N1CC	x	-11.0	x	x	-2.5	118.4
Cc1ccc(C(=O)C2CCN(CC(=O)NC3CCCCC3)CC2)cc1	i	2.8	17.1	-16.9	1.2	82.0
CCCCCCCC/C=C\CCCCCCCC(=O)NCCc1ccc(O)c(O)c1	+	x	x	x	x	x
COC(=O)C1CCN(C(=O)COC(=O)c2n[nH]c3ccccc23)CC1	i	-3.9	17.9	3.9	-10.5	115.9
COc1cccc(-c2nnn(CC(C)=O)n2)c1	x	2.8	x	x	0.2	103.9
CC1=C(C(=O)OC(C)C)C(c2coc3ccc(Cl)cc3c2=O)C2=C(CCCC2=O)N1 (configuration not stated)	i	x	x	x	x	x
CCOC(=O)c1c(C)[nH]c(C(=O)COC(=O)CSC)c1C	x	0.4	x	x	-0.8	98.6
COc1ccc(NC(=O)c2cnn3c(C(F)(F)F)cc(-c4ccc(OC)c(OC)c4)nc23)c(OC)c1	i	x	x	x	x	x
Cc1ccc(NC(=O)c2ccccc2NS(=O)(=O)c2ccc(Cl)cc2)c(C(=O)c2ccccc2)c1	i	x	x	x	x	x

High-throughput results as filed in PubChem.
